Results reported in ChEMBL document CHEMBL1121485, “Antiestrogens. Synthesis and evaluation of mammary tumor inhibiting activity of 1,1,2,2-tetraalkyl-1,2 -diphenylethanes” (1980).

Species: Mus musculus
Test: Inhibition of estrone-stimulated uterine growth in mice at 25 ug

Row | Structure (SMILES) | Inhibition [%]
1 | CC(=O)Oc1cc(OC(C)=O)cc(C(C)(C)C(C)(C)c2cc(OC(C)=O)cc(OC(C)=O)c2)c1 | 9.1
2 | CCC(C)(c1ccc(O)cc1)C(C)(CC)c1ccc(O)cc1 (centres undefined) | 13.1
3 | CC(C)(c1ccc(F)c(O)c1)C(C)(C)c1ccc(F)c(O)c1 | 20.9

Biological target: T1, Estrogen receptor (Mus musculus) (UniProt O08537+P19785)
Test: Anti-uterotrophic effect in mice as uterus dry weight(mg) compared to body weight(g) at 10 ug/day dose
Type: functional, tissue-based
Outline: (§1)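 Mice aged 20 days at start, dosed sc once daily for 3 days (0.1 mL injections, arachis oil vehicle); vehicle-only control group. Killed 24 h after last dose; body weight recorded; uteri fixed in Bouin's solution 12 h, trimmed of connective tissue, washed with saturated alcoholic LiCl, dried 100 °C for 24 h, then weighed.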

T1 sequence (O08537 whole entry, looked up): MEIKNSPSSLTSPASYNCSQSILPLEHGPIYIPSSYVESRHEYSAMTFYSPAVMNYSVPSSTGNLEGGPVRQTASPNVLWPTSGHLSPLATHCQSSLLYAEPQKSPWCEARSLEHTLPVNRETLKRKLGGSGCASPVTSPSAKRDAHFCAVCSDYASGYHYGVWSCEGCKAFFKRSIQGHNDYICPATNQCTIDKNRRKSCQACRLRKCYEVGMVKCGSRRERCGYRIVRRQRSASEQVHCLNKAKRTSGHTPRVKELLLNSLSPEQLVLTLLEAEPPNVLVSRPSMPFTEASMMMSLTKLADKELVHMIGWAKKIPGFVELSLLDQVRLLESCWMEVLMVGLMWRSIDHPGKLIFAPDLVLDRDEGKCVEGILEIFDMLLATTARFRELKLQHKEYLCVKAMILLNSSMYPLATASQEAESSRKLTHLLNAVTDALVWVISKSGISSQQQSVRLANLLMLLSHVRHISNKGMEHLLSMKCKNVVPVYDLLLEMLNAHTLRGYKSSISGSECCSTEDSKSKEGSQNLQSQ
T1 sequence (P19785 whole entry, looked up): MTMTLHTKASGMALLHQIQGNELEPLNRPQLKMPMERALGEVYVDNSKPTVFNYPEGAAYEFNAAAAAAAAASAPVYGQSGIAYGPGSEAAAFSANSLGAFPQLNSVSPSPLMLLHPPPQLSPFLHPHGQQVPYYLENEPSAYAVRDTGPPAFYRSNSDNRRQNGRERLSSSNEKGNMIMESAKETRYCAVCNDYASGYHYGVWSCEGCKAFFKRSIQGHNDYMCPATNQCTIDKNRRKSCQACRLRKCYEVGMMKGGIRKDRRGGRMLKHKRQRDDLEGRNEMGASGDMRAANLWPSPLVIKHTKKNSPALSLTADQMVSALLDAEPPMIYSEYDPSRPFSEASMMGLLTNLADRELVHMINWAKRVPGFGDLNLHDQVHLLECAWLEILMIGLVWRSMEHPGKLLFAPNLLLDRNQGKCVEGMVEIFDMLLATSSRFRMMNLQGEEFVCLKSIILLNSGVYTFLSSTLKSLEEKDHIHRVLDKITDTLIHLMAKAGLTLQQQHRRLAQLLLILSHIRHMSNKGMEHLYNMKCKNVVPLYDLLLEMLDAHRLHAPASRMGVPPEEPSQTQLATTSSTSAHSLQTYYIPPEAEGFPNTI

Row | Structure (SMILES) | Effect
4 | CC(=O)Oc1cc(OC(C)=O)cc(C(C)(C)C(C)(C)c2cc(OC(C)=O)cc(OC(C)=O)c2)c1 | 37.5
5 | CCC(C)(c1ccc(O)cc1)C(C)(CC)c1ccc(O)cc1 (centres undefined) | 34.6

Species: Mus musculus
Test: Inhibition of estrone-stimulated uterine growth in mice at 500 ug

Row | Structure (SMILES) | Inhibition [%]
6 | CC(C)(c1ccc(F)c(O)c1)C(C)(C)c1ccc(F)c(O)c1 | 61.5

Biological target: T1, Estrogen receptor (Mus musculus)
Test: Uterotrophic effect in mice as uterus dry weight(mg) compared to body weight(g) at 100 ug/day dose
Type: functional, tissue-based
Outline: as §1

Row | Structure (SMILES) | Effect
7 | CC(C)(c1ccc(F)c(O)c1)C(C)(C)c1ccc(F)c(O)c1 | 16.7

Species: Mus musculus
Test: Inhibition of estrone-stimulated uterine growth in mice at 100 ug

Row | Structure (SMILES) | Inhibition [%]
8 | CC(=O)Oc1cc(OC(C)=O)cc(C(C)(C)C(C)(C)c2cc(OC(C)=O)cc(OC(C)=O)c2)c1 | 1.6
9 | CC(C)(c1ccc(F)c(O)c1)C(C)(C)c1ccc(F)c(O)c1 | 53.1

Biological target: T2, Estrogen receptor (Bos taurus) (UniProt Q9XSB5+P49884)
Test: Ratio of association constants for estradiol and compound in estrogen receptor binding assay
Type: protein assay

Row | Structure (SMILES) | RAC
10 | CC(=O)Oc1cc(OC(C)=O)cc(C(C)(C)C(C)(C)c2cc(OC(C)=O)cc(OC(C)=O)c2)c1 | 6.6e-05
11 | CCC(C)(c1ccc(O)cc1)C(C)(CC)c1ccc(O)cc1 (centres undefined) | 0.0025
12 | CC(C)(c1ccc(F)c(O)c1)C(C)(C)c1ccc(F)c(O)c1 | 0.0029

Biological target: T1, Estrogen receptor (Mus musculus)
Test: Uterotrophic effect in mice as uterus dry weight(mg) compared to body weight(g) at 250 ug/day dose
Type: functional, tissue-based
Outline: as §1

Row | Structure (SMILES) | Effect
13 | CC(=O)Oc1cc(OC(C)=O)cc(C(C)(C)C(C)(C)c2cc(OC(C)=O)cc(OC(C)=O)c2)c1 | 11.3
14 | CCC(C)(c1ccc(O)cc1)C(C)(CC)c1ccc(O)cc1 (centres undefined) | 50.1

Species: Mus musculus
Test: Inhibition of estrone-stimulated uterine growth in mice at 10 ug

Row | Structure (SMILES) | Inhibition [%]
15 | CC(=O)Oc1cc(OC(C)=O)cc(C(C)(C)C(C)(C)c2cc(OC(C)=O)cc(OC(C)=O)c2)c1 | 14.4
16 | CCC(C)(c1ccc(O)cc1)C(C)(CC)c1ccc(O)cc1 (centres undefined) | 10.4

Biological target: T1, Estrogen receptor (Mus musculus)
Test: Uterotrophic effect in mice as uterus dry weight(mg) compared to body weight(g) at 2 ug/day dose
Type: functional, tissue-based
Outline: as §1

Row | Structure (SMILES) | Effect
17 | CCC(C)(c1ccc(O)cc1)C(C)(CC)c1ccc(O)cc1 (centres undefined) | 24.6

Biological target: T1, Estrogen receptor (Mus musculus)
Test: Uterotrophic effect in mice as uterus dry weight(mg) compared to body weight(g) at 500 ug/day dose
Type: functional, tissue-based
Outline: as §1

Row | Structure (SMILES) | Effect
18 | CC(C)(c1ccc(F)c(O)c1)C(C)(C)c1ccc(F)c(O)c1 | 21.4

Biological target: T2, Estrogen receptor (Bos taurus)
Test: Relative binding affinity for Estrogen receptor compared to 17-beta-estradiol
Type: protein assay

Row | Structure (SMILES) | RA
19 | CC(=O)Oc1cc(OC(C)=O)cc(C(C)(C)C(C)(C)c2cc(OC(C)=O)cc(OC(C)=O)c2)c1 | 7.1e-05
20 | CCC(C)(c1ccc(O)cc1)C(C)(CC)c1ccc(O)cc1 (centres undefined) | 0.0027
21 | CC(C)(c1ccc(F)c(O)c1)C(C)(C)c1ccc(F)c(O)c1 | 0.0031

Biological target: T2, Estrogen receptor (Bos taurus)
Test: Association constant for Estrogen receptor
Type: protein assay

Row | Structure (SMILES) | Ka [M⁻¹]
22 | CC(=O)Oc1cc(OC(C)=O)cc(C(C)(C)C(C)(C)c2cc(OC(C)=O)cc(OC(C)=O)c2)c1 | 480000
23 | CCC(C)(c1ccc(O)cc1)C(C)(CC)c1ccc(O)cc1 (centres undefined) | 1.8e+07
24 | CC(C)(c1ccc(F)c(O)c1)C(C)(C)c1ccc(F)c(O)c1 | 2.1e+07

Biological target: T1, Estrogen receptor (Mus musculus)
Test: Anti-uterotrophic effect in mice as uterus dry weight(mg) compared to body weight(g) at 25 ug/day dose
Type: functional, tissue-based
Outline: as §1

Row | Structure (SMILES) | Effect
25 | CC(=O)Oc1cc(OC(C)=O)cc(C(C)(C)C(C)(C)c2cc(OC(C)=O)cc(OC(C)=O)c2)c1 | 39
26 | CCC(C)(c1ccc(O)cc1)C(C)(CC)c1ccc(O)cc1 (centres undefined) | 34
27 | CC(C)(c1ccc(F)c(O)c1)C(C)(C)c1ccc(F)c(O)c1 | 35.2

Biological target: T1, Estrogen receptor (Mus musculus)
Test: Uterotrophic effect in mice as uterus dry weight(mg) compared to body weight(g) at 2.5 ug/day dose
Type: functional, tissue-based
Outline: as §1

Row | Structure (SMILES) | Effect
28 | CC(=O)Oc1cc(OC(C)=O)cc(C(C)(C)C(C)(C)c2cc(OC(C)=O)cc(OC(C)=O)c2)c1 | 11.1

Biological target: T1, Estrogen receptor (Mus musculus)
Test: Uterotrophic effect in mice as uterus dry weight(mg) compared to body weight(g) at 10 ug/day dose
Type: functional, tissue-based
Outline: as §1

Row | Structure (SMILES) | Effect
29 | CC(=O)Oc1cc(OC(C)=O)cc(C(C)(C)C(C)(C)c2cc(OC(C)=O)cc(OC(C)=O)c2)c1 | 12.1
30 | CCC(C)(c1ccc(O)cc1)C(C)(CC)c1ccc(O)cc1 (centres undefined) | 34.7

Species: Mus musculus
Test: Inhibition of estrone-stimulated uterine growth in mice at 2.5 ug

Row | Structure (SMILES) | Inhibition [%]
31 | CC(=O)Oc1cc(OC(C)=O)cc(C(C)(C)C(C)(C)c2cc(OC(C)=O)cc(OC(C)=O)c2)c1 | 8.9

Biological target: T1, Estrogen receptor (Mus musculus)
Test: Uterotrophic effect in mice as uterus dry weight(mg) compared to body weight(g) at 4 ug/day dose
Type: functional, tissue-based
Outline: as §1

Row | Structure (SMILES) | Effect
32 | CC(C)(c1ccc(F)c(O)c1)C(C)(C)c1ccc(F)c(O)c1 | 17.8

Biological target: T1, Estrogen receptor (Mus musculus)
Test: Anti-uterotrophic effect in mice as uterus dry weight(mg) compared to body weight(g) at 0 ug/day dose
Type: functional, tissue-based
Outline: as §1

Row | Structure (SMILES) | Effect
33 | CC(=O)Oc1cc(OC(C)=O)cc(C(C)(C)C(C)(C)c2cc(OC(C)=O)cc(OC(C)=O)c2)c1 | 12.6
34 | CCC(C)(c1ccc(O)cc1)C(C)(CC)c1ccc(O)cc1 (centres undefined) | 14
35 | CC(C)(c1ccc(F)c(O)c1)C(C)(C)c1ccc(F)c(O)c1 | 15.7

Biological target: T1, Estrogen receptor (Mus musculus)
Test: Anti-uterotrophic effect in mice as uterus dry weight(mg) compared to body weight(g) at 2.5 ug/day dose
Type: functional, tissue-based
Outline: as §1

Row | Structure (SMILES) | Effect
36 | CC(=O)Oc1cc(OC(C)=O)cc(C(C)(C)C(C)(C)c2cc(OC(C)=O)cc(OC(C)=O)c2)c1 | 39.1

Biological target: T1, Estrogen receptor (Mus musculus)
Test: Anti-uterotrophic effect in mice as uterus dry weight(mg) compared to body weight(g) at 5 ug/day dose
Type: functional, tissue-based
Outline: as §1

Row | Structure (SMILES) | Effect
37 | CC(C)(c1ccc(F)c(O)c1)C(C)(C)c1ccc(F)c(O)c1 | 36.1

Species: Mus musculus
Test: Inhibition of estrone-stimulated uterine growth in mice at 5 ug

Row | Structure (SMILES) | Inhibition [%]
38 | CC(C)(c1ccc(F)c(O)c1)C(C)(C)c1ccc(F)c(O)c1 | 17.2

Biological target: T1, Estrogen receptor (Mus musculus)
Test: Uterotrophic effect in mice as uterus dry weight(mg) compared to body weight(g) at 0 ug/day dose
Type: functional, tissue-based
Outline: as §1

Row | Structure (SMILES) | Effect
39 | CC(=O)Oc1cc(OC(C)=O)cc(C(C)(C)C(C)(C)c2cc(OC(C)=O)cc(OC(C)=O)c2)c1 | 11.4
40 | CCC(C)(c1ccc(O)cc1)C(C)(CC)c1ccc(O)cc1 (centres undefined) | 15.4
41 | CC(C)(c1ccc(F)c(O)c1)C(C)(C)c1ccc(F)c(O)c1 | 15.4

Biological target: T1, Estrogen receptor (Mus musculus)
Test: Uterotrophic effect in mice as uterus dry weight(mg) compared to body weight(g) at 20 ug/day dose
Type: functional, tissue-based
Outline: as §1

Row | Structure (SMILES) | Effect
42 | CC(C)(c1ccc(F)c(O)c1)C(C)(C)c1ccc(F)c(O)c1 | 16.7

Biological target: T1, Estrogen receptor (Mus musculus)
Test: Uterotrophic effect in mice as uterus dry weight(mg) compared to body weight(g) at 50 ug/day dose
Type: functional, tissue-based
Outline: as §1

Row | Structure (SMILES) | Effect
43 | CC(=O)Oc1cc(OC(C)=O)cc(C(C)(C)C(C)(C)c2cc(OC(C)=O)cc(OC(C)=O)c2)c1 | 14.1
44 | CCC(C)(c1ccc(O)cc1)C(C)(CC)c1ccc(O)cc1 (centres undefined) | 39.1

Biological target: T1, Estrogen receptor (Mus musculus)
Test: Anti-uterotrophic effect in mice as uterus dry weight(mg) compared to body weight(g) at 100 ug/day dose
Type: functional, tissue-based
Outline: as §1

Row | Structure (SMILES) | Effect
45 | CC(=O)Oc1cc(OC(C)=O)cc(C(C)(C)C(C)(C)c2cc(OC(C)=O)cc(OC(C)=O)c2)c1 | 41.3
46 | CCC(C)(c1ccc(O)cc1)C(C)(CC)c1ccc(O)cc1 (centres undefined) | 38.2
47 | CC(C)(c1ccc(F)c(O)c1)C(C)(C)c1ccc(F)c(O)c1 | 27.3

Biological target: T1, Estrogen receptor (Mus musculus)
Test: Anti-uterotrophic effect in mice as uterus dry weight(mg) compared to body weight(g) at 500 ug/day dose
Type: functional, tissue-based
Outline: as §1

Row | Structure (SMILES) | Effect
48 | CCC(C)(c1ccc(O)cc1)C(C)(CC)c1ccc(O)cc1 (centres undefined) | 42.2
49 | CC(C)(c1ccc(F)c(O)c1)C(C)(C)c1ccc(F)c(O)c1 | 25.2
